# Assay results gathered from unrelated publications.
# Lines come from different studies, so protocols differ.
# Target: Cyclin-dependent kinase 14 (CDK14, Homo sapiens, UniProt O94921)
Compound,read-out,technique,concentration,remaining binding [%]
COc1ccnn2ncc(-c3ccnc(N(C)C)n3)c12,binding,,1 µM,100
CC(=O)N1CCC(c2ccc(C(=O)NC3=NCCN3)cc2C(F)(F)F)CC1,cell-free assay,competition with immobilised ligand,1 µM,100
COc1cnc(Nc2cccc(S(N)(=O)=O)c2)nc1N1CCN(c2ccccc2)CC1,binding,competition with immobilised ligand,1 µM,94
Cc1cnc(Nc2ccc(C(=O)N3CCC(N4CCCC4)CC3)cc2)nc1-c1cc2ccccc2s1,binding,competition with immobilised ligand,1 µM,100
Cc1cc(NC(=O)c2cccc(S(F)(F)(F)(F)F)c2)cc(-n2ccn3nc(-c4cccnc4)cc23)c1,cell-free assay,competition with immobilised ligand,1 µM,93.8
CN(C)c1nccc(-c2cnn3ncccc23)n1,binding,,1 µM,89
O=C(c1ccc(Nc2nccc(-c3cc4ccccc4s3)n2)cc1)N1CCC(N2CCCC2)CC1,binding,competition with immobilised ligand,1 µM,100
CN(C)c1nccc(-c2cnc3ncccn23)n1,binding,,1 µM,100
c1cncc(-c2cccc(Nc3nccc(NC4CCCCC4)n3)c2)c1,binding,competition with immobilised ligand,10 µM,90
CCN1CCN(Cc2ccc(C(=O)Nc3ccc(C)c(Oc4ccc5c(c4)CC(=O)N5)c3)cc2C(F)(F)F)CC1,binding,competition with immobilised ligand,1 µM,100
O=C(NCC1CCOCC1)c1n[nH]cc1NC(=O)c1c(F)cccc1F,binding,competition with immobilised ligand,1 µM,79
O=C(N[C@H]1CCCCC/C=C\C2C[C@@]2(C(=O)O)NC(=O)[C@@H]2C[C@@H](Oc3ccncc3)CN2C1=O)OC1CCCC1 (stereo partly shown),binding,competition with immobilised ligand,1 µM,91
O=C(NCCCN1CCOCC1)c1ccc(Nc2nccc(-c3cc4ccccc4s3)n2)cc1,binding,competition with immobilised ligand,1 µM,100
C[C@@H]1CCN(c2nccc(-c3cnn4ncccc34)n2)C1,binding,,1 µM,100
Cc1cc(C)c(-n2ccn3nc(-c4cccnc4)cc23)cc1NC(=O)c1cc(C#N)cc(S(F)(F)(F)(F)F)c1,cell-free assay,competition with immobilised ligand,0.1 µM,100
N[C@@H]1CCN(c2nccc(-c3cnn4ncccc34)n2)C1,binding,,1 µM,100
COc1ncc2cc3ccccc3nc2c1C#N,cell-free assay,competition with immobilised ligand,5 µM,99
Cc1nc(C2CCN(C(=O)c3ccc(OC(F)(F)F)cc3N)CC2)c2ncc(N3CCN(C)CC3)cc2n1,cell-free assay,competition with immobilised ligand,1 µM,100
CN(CCCC(F)(F)F)c1nccc(-c2cnn3ncccc23)n1,binding,,1 µM,93
